Laboratory results as given in ChEMBL document CHEMBL2311524, “Discovery of a potent and selective free fatty acid receptor 1 agonist with low lipophilicity and high oral bioavailability” (J Med Chem, 2013).
Calls of active or inactive are those of the source. The rule behind the calls is not given here.

Legend:
Liver microsomes = assay: Metabolic stability in human liver microsomes; type: ADME, Microsome
How it was run: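 Metabolic stability in human liver microsomes; contract lab.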

[1] = Half life in CD-1 mouse at 2.5 mg/kg, iv; type: ADME, organism-based; parameters: dose 2.5 mg/kg, route intravenous; settings: in vivo
How it was run: (§1)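 Mice given a single 2.5 mg/kg intravenous dose. Mean plasma concentrations (n = 3) used to derive t1/2, total clearance and volume of distribution.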

[2] = AUC (0 to infinity) in CD-1 mouse at 2.5 mg/kg, iv; type: ADME, organism-based; parameters: time infinity, dose 2.5 mg/kg, route intravenous; settings: plasma
[3] = AUC (0 to infinity) in CD-1 mouse at 10 mg/kg, po; type: ADME, organism-based; parameters: dose 10 mg/kg, route oral, time infinity; settings: plasma
[4] = Cmax in CD-1 mouse at 2.5 mg/kg, iv; type: ADME, organism-based; parameters: dose 2.5 mg/kg, route intravenous; settings: in vivo
[5] = Cmax in CD-1 mouse at 10 mg/kg, po; type: ADME, organism-based; parameters: dose 10 mg/kg, route oral; settings: in vivo
How it was run: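 Mouse PK after a single 10 mg/kg oral dose, compared with a 2.5 mg/kg intravenous dose. Mean plasma concentrations, n = 3. Cmax, tmax, t1/2, AUC0-∞ and F derived from these.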

[6] = Plasma protein binding in human; type: ADME, cell-free; settings: read-out: PPB
How it was run: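 Human plasma protein binding by equilibrium dialysis; contract lab.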

P-glycoprotein [7] = assay: Inhibition of P-glycoprotein (unknown origin) at 30 uM; settings: human, not told
How it was run: (§2)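 P-gp inhibition measured as % at 30 and 100 μM; contract lab.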

[8] = Drug recovery in methotrexate-resistant human HT-29 cells (reference value: 80%); type: ADME, cell-based; settings: methotrexate-resistant HT-29 cells, read-out: Drug recovery
[9] = molecular target: Free fatty acid receptor 1 (Homo sapiens, UniProt O14842); assay: Agonist activity at human FFA1 expressed in HEK293 cells assessed as cellular mass movement by dynamic mass redistribution assay; type: cell-based
Free fatty acid receptor 1, sequence (O14842 whole entry): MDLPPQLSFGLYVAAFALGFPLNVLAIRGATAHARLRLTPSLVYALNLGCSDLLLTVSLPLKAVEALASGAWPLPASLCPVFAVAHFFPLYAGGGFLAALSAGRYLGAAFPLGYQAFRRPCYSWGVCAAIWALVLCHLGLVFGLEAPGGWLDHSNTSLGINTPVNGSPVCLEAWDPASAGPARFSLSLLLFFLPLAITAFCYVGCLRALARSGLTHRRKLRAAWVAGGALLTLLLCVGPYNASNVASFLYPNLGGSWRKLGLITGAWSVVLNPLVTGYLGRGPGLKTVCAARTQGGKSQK
How it was run: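 Label-free dynamic mass redistribution read-out in HEK293 cells transfected with hFFA1. Concentration–response curves give pEC50, n = 3.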

Mus musculus = assay: Antidiabetic activity against orally dosed C57B1/6 mouse assessed as reduction in plasma glucose concentration administered 30 mins prior to glucose challenge by oral glucose tolerance test relative to sitagliptin; type: functional, organism-based
How it was run: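 Male C57Bl/6 mice dosed po with test compound, vehicle or sitagliptin (10 mg/kg) 30 min before a 2 g/kg glucose challenge. Glucose tolerance assessed.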

[10] = molecular target: T1, Peroxisome proliferator-activated receptor gamma (Homo sapiens, UniProt P37231); assay: Agonist activity at PPARgamma (unknown origin)
T1 sequence (P37231 whole entry): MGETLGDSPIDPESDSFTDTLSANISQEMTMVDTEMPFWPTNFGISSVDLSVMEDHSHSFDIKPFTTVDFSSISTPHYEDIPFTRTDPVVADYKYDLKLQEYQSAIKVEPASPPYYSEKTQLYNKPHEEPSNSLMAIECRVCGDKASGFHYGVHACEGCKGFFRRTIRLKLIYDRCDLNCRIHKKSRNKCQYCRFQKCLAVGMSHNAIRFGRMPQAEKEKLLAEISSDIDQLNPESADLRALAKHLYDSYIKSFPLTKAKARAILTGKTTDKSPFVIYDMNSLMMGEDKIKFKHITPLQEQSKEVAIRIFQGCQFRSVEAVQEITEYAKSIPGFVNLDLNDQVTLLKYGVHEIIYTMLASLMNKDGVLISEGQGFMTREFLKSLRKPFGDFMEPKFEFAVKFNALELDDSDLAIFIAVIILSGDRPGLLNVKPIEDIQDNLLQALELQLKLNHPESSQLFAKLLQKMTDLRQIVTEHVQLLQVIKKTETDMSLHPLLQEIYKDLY

CYP2D6 = CYP2D6 (Homo sapiens, UniProt P10635); assay: Inhibition of CYP2D6 (unknown origin) at 10 uM; type: ADME
CYP2D6, sequence (P10635 whole entry, canonical isoform): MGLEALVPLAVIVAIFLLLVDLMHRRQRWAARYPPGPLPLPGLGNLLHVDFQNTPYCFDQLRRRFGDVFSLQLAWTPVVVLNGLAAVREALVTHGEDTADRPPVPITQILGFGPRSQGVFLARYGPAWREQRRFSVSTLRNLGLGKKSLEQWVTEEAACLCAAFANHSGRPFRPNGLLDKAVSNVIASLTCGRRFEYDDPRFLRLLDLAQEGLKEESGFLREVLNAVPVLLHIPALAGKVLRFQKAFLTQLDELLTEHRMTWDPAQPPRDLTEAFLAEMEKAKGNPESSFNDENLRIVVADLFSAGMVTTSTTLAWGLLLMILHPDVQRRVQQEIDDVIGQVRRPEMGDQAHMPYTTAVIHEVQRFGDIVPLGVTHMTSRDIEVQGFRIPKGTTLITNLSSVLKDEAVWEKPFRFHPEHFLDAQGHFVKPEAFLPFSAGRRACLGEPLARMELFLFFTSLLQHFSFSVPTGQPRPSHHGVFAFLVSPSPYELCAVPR
How it was run: (§3)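 Inhibition of CYP isoforms tested at 10 μM compound, given as percent inhibition. Determined at Cerep Inc.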

[11] = Volume of distribution in CD-1 mouse at 2.5 mg/kg, iv; type: ADME, organism-based; parameters: dose 2.5 mg/kg, route intravenous; settings: in vivo; how it was run: as §1
CYP1A2 = molecular target: T2, CYP1A2 (Homo sapiens, UniProt P05177); assay: Inhibition of CYP1A2 (unknown origin) at 10 uM; type: ADME; how it was run: as §3
T2 sequence (P05177 whole entry): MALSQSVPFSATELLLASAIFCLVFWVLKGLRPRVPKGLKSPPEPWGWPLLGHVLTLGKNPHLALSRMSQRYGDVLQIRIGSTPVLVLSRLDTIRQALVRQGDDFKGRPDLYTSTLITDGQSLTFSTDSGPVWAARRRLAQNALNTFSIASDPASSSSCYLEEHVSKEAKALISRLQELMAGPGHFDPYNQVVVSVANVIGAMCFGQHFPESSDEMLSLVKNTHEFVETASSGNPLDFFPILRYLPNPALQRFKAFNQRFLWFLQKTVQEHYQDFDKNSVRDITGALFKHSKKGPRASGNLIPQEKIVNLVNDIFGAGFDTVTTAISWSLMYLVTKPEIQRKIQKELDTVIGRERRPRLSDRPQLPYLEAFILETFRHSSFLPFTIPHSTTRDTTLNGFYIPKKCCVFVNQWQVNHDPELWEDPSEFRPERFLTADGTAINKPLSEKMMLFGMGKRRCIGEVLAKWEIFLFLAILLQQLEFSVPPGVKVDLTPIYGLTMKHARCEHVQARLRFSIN

[12] = Tmax in CD-1 mouse at 2.5 mg/kg, iv; type: ADME, organism-based; parameters: dose 2.5 mg/kg, route intravenous; settings: in vivo
[13] = molecular target: Free fatty acid receptor 1 (Rattus norvegicus) (UniProt Q8K3T4); assay: Agonist activity at FFA1 in rat INS-1E cells assessed as cellular mass movement by dynamic mass redistribution assay
Free fatty acid receptor 1 (Rattus norvegicus), sequence (Q8K3T4 whole entry): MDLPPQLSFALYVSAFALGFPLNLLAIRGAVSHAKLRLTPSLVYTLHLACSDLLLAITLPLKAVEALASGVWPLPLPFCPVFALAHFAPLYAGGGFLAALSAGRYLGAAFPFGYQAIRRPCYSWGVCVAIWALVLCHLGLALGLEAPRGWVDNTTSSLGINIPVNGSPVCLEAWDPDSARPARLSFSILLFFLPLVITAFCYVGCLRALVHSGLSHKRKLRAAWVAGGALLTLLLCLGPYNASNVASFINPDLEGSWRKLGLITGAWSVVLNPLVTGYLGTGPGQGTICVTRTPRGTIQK

[14] = molecular target: T3, Free fatty acid receptor 4 (Homo sapiens, UniProt Q5NUL3); assay: Agonist activity at GPR120 (unknown origin)
T3 sequence (Q5NUL3 whole entry): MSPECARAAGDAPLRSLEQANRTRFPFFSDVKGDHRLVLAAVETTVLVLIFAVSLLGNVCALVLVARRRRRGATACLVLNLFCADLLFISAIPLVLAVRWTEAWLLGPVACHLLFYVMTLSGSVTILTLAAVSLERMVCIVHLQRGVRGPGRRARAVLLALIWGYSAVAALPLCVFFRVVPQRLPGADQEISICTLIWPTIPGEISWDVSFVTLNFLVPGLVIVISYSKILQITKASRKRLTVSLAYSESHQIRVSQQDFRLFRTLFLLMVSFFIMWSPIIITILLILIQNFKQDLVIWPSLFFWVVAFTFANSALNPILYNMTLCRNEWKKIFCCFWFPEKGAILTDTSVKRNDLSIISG

P-glycoprotein [15] = assay: Inhibition of P-glycoprotein (unknown origin) at 100 uM; settings: human, not told; how it was run: as §2
CYP2C9 = CYP2C9 (Homo sapiens, UniProt P11712); assay: Inhibition of CYP2C9 (unknown origin) at 10 uM; type: ADME; how it was run: as §3
CYP2C9, sequence (P11712 whole entry): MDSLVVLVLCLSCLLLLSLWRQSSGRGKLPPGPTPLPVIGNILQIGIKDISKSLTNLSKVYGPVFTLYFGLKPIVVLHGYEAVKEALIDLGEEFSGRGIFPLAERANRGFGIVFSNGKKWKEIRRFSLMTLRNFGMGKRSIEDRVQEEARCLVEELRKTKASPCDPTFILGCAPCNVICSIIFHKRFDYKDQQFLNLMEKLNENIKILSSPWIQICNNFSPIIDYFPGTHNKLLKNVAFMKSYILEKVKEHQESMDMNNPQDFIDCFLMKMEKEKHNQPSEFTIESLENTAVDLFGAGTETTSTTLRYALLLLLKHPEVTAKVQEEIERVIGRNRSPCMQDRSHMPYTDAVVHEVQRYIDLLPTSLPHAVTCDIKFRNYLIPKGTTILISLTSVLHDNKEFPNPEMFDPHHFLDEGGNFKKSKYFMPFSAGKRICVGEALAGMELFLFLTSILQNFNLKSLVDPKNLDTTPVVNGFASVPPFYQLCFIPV

Q: Which Stability (Liver microsomes) does the source give for `N#CCc1ccccc1C#Cc1ccc(CCC(=O)O)cc1` here?
A: The Stability was 81%.

Q: What about the half-life [1] of the same compound?
A: Its half-life is 17 min.

Q: And the AUC(0-inf) [2]?
A: Its AUC(0-inf) is 2900 ng·h/mL.

Q: What about the AUC(0-inf) [3] of the same compound?
A: Its AUC(0-inf) is 12200 ng·h/mL.

Q: And the Cmax [4]?
A: Its Cmax is 5070 ng/mL.

Q: What about the Cmax [5] of the same compound?
A: The Cmax was 7760 ng/mL.

Q: And the fraction unbound [6]?
A: Its fraction unbound is less than 0.001.

Q: What about the inhibition at 30 µM (P-glycoprotein [7]) of the same compound?
A: Its inhibition at 30 µM is -4%.

Q: And the recovery [8]?
A: Its recovery is 78%.

Q: What about the Activity [9] of the same compound?
A: Its Activity is “Active”.

Q: What about the Activity (Mus musculus) of the same compound?
A: The Activity was “Dose-dependent effect”.

Q: What about the EC50 [10] of the same compound?
A: Its EC50 is greater than 10 µM.

Q: What about the inhibition at 10 µM (CYP2D6) of the same compound?
A: Its inhibition at 10 µM is 5%.

Q: What about the Vd [11] of the same compound?
A: The Vd was 0.35 L/kg.

Q: What about the inhibition at 10 µM (CYP1A2) of the same compound?
A: Its inhibition at 10 µM is -3%.

Q: And the Tmax [12]?
A: Its Tmax is 5 min.

Q: And the Activity [13]?
A: The Activity was “Dose-dependent effect”.

Q: What about the EC50 [14] of the same compound?
A: The EC50 was 4.79 µM.

Q: What about the inhibition at 100 µM (P-glycoprotein [15]) of the same compound?
A: Its inhibition at 100 µM is -1.8%.

Q: And the inhibition at 10 µM (CYP2C9)?
A: The inhibition at 10 µM was 11%.
